Experimental data: ChEMBL document CHEMBL1124568, “2,4-Diamino-5-benzylpyrimidines as antibacterial agents. 13. Some alkenyl derivatives with high in vitro activity against anaerobic organisms” (J Med Chem, 1989)
In brackets after ≈: the same amount, converted by molar mass.

Legend:
[1] = molecular target: T1, Dihydrofolate reductase (Escherichia coli, UniProt P0ABQ4); assay: Antibacterial activity against Escherichia coli DHFR
T1 sequence (P0ABQ4 whole entry): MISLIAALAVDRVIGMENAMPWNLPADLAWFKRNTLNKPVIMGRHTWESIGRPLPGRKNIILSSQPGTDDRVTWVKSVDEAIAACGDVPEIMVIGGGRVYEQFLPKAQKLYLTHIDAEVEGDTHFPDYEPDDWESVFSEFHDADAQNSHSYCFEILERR
Procedure, shortened: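 E. coli DHFR assay with 1 nM enzyme. I50 is the inhibitor concentration that halves the standard-assay velocity. […] Apparent Ki for some inhibitors was obtained by the Henderson method.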

[2] = molecular target: T2, Dihydrofolate reductase (Rattus norvegicus, UniProt Q920D2); assay: In vitro inhibition of rat liver dihydrofolate reductase.; details: read-out: I50
T2 sequence (Q920D2 whole entry): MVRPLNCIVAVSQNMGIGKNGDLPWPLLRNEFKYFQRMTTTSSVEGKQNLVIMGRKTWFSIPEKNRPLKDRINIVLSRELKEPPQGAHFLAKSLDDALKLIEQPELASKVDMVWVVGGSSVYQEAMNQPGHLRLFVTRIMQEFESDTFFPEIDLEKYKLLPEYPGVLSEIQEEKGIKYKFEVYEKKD

[3] = tested on: Clostridium perfringens; assay: Ratio of antibacterial (Clostridium perfringens) activities compared to that of trimethoprim and metronidazole; type: functional
[4] = tested on: Streptococcus pyogenes; assay: Antibacterial ([…] CN10) activity compared to trimethoprim.; type: functional
Procedure, shortened: (§1)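 Each MIC is divided by the MIC of trimethoprim run alongside. Serial dilutions were normally 0.1, 0.3, 1, 3, 10, etc., and occasionally 1, 5 and 10. For E. coli the value is the average over six strains.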

[5] = tested on: Mycolicibacterium smegmatis; assay: Antibacterial (Mycobacterium smegmatis S3254) activity compared to trimethoprim.; type: functional; procedure, shortened: as §1
[6] = tested on: Pasteurella multocida; assay: Antibacterial (Pasteurella multocides ATCC 6587) activity compared to trimethoprim.; type: functional; procedure, shortened: as §1
[7] = tested on: Serratia marcescens; assay: Antibacterial (Serratia marcescens CN2398) activity compared to trimethoprim.; type: functional; procedure, shortened: as §1
[8] = tested on: Klebsiella pneumoniae; assay: Antibacterial (Klebsiella pneumoniae CN3632) activity compared to trimethoprim.; type: functional; procedure, shortened: as §1
[9] = tested on: Klebsiella aerogenes; assay: Antibacterial (Enterobacter aerogenes 2201/86) activity compared to trimethoprim.; type: functional; procedure, shortened: as §1
[10] = tested on: Staphylococcus aureus; assay: Antibacterial (Staphylococcus aureus CN491) activity compared to trimethoprim.; type: functional; procedure, shortened: as §1
[11] = tested on: Phocaeicola vulgatus; assay: Ratio of antibacterial (Bacteroides vulgatus) activities compared to that of trimethoprim and metronidazole; type: functional
[12] = tested on: Shigella flexneri; assay: Antibacterial (Shigella flexneri CN6007) activity compared to trimethoprim.; type: functional; procedure, shortened: as §1
[13] = tested on: Proteus vulgaris; assay: Antibacterial (Proteus vulgaris CN329) activity compared to trimethoprim.; type: functional; procedure, shortened: as §1
[14] = Half-life in dogs Plasma; type: ADME, organism-based, Canis lupus familiaris; details: dog
Procedure, shortened: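 Two fasted (18 h) male beagles received 5 mg/kg […] (free base), co-dosed with 5 mg/kg trimethoprim in propylene glycol. Jugular plasma was sampled from 0.17 to 24 h. Drug was extracted, separated by TLC and read by fluorescence densitometry. t1/2 came from least-squares linear regression of the postabsorption segment of the plasma curve.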

[15] = tested on: Fusobacterium nucleatum; assay: Ratio of antibacterial (Fusobacterium nucleatum) activities compared to that of trimethoprim and metronidazole; type: functional
[16] = tested on: Clostridioides difficile; assay: Ratio of antibacterial (Clostridium difficile) activities compared to that of trimethoprim and metronidazole; type: functional
[17] = tested on: Bacteroides thetaiotaomicron; assay: Ratio of antibacterial (Bacteroides thetaiotaomicron) activities compared to that of trimethoprim and metronidazole; type: functional
[18] = tested on: Escherichia coli; assay: Antibacterial (Escherichia coli) activity compared to trimethoprim.; type: functional; procedure, shortened: as §1
[19] = Antibacterial (Salmonella typhi CN512) activity compared to trimethoprim.; type: functional, salmonella typhosa
[20] = molecular target: Dihydrofolate reductase (Staphylococcus aureus, UniProt P0A017); assay: Antibacterial activity against Staphylococcus aureus DHFR
Sequence of Dihydrofolate reductase (Staphylococcus aureus, UniProt P0A017) (P0A017 whole entry): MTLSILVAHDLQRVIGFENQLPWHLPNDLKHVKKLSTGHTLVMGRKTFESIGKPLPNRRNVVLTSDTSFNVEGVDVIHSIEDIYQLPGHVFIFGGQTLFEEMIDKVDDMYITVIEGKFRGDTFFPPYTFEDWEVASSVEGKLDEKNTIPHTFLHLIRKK
Procedure, shortened: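 S. aureus (strain S8862) DHFR was partially purified by ammonium sulfate fractionation and gel filtration. The assay used 0.1 M imidazole chloride pH 6.4, 12 mM mercaptoethanol, 60 µM NADPH and 45 µM dihydrofolate at 30 °C, read at 340 nm. Enzyme, NADPH and inhibitor were preincubated 2 min before dihydrofolate was added. I50 came from % inhibition vs log[inhibitor] plots of steady-state velocities.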

[21] = tested on: Streptococcus pyogenes; assay: Ratio of antibacterial (Streptococcus pyogenes CN10) activities of compound and trimethoprim
[22] = tested on: Proteus vulgaris; assay: Ratio of antibacterial (Proteus vulgaris CN329) activities of compound and trimethoprim; type: functional; procedure, shortened: as §1
[23] = tested on: Salmonella; assay: Ratio of antibacterial (Salmonella typhi CN512) activities of compound and trimethoprim; type: functional, salmonella typhosa
[24] = tested on: Klebsiella pneumoniae; assay: Ratio of antibacterial (Klebsiella pneumoniae CN3632) activities of compound and trimethoprim; type: functional; procedure, shortened: as §1
[25] = tested on: Shigella dysenteriae; assay: (§2) Ratio of antibacterial (Shigella dysentariae CN513) activities of compound and trimethoprim; type: functional
[26] = tested on: Klebsiella aerogenes; assay: Ratio of antibacterial (Enterobacter aerogenes, 2201/86) activities of compound and trimethoprim; type: functional; procedure, shortened: as §1
[27] = tested on: Staphylococcus aureus; assay: Ratio of antibacterial (Staphylococcus aureus CN491) activities of compound and trimethoprim; type: functional; procedure, shortened: as §1
[28] = molecular target: T1, Dihydrofolate reductase; assay: In vitro inhibition of dihydrofolate reductase of Escherichia coli; details: read-out: I50
Procedure, shortened: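 The E. coli DHFR assay contained 1 nM enzyme, with the lower limit for I50 arbitrarily set at 2 nM. I50 was estimated from plots of % inhibition of steady-state velocity vs log inhibitor concentration.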

[29] = tested on: Escherichia coli; assay: Ratio of antibacterial (Escherichia coli CN314) activities of compound and trimethoprim; type: functional
[30] = molecular target: Bifunctional dihydrofolate reductase-thymidylate synthase (Plasmodium berghei str. ANKA, UniProt Q27713); assay: In vitro inhibition of dihydrofolate reductase of Plasmodium berghei; details: read-out: I50
Sequence of Bifunctional dihydrofolate reductase-thymidylate synthase (Q27713 whole entry): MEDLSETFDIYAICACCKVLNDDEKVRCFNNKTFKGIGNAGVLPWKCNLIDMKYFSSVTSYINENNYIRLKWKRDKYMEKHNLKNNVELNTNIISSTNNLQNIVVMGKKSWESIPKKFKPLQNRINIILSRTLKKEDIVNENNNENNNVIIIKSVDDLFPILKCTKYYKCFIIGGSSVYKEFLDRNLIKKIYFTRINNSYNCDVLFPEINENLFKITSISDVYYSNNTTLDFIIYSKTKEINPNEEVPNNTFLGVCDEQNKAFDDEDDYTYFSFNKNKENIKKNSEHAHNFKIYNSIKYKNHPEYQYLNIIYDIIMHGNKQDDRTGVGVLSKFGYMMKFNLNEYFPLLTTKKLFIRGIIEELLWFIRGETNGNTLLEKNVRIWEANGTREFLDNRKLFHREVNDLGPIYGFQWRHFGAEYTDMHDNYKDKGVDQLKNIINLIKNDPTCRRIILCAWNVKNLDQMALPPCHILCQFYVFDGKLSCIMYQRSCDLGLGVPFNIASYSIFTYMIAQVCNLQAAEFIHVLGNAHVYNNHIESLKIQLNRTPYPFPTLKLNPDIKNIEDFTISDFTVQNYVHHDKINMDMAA

[31] = tested on: Shigella dysenteriae; assay: as §2

Structure (SMILES)	IC50 [2] [µM]	MIC [3] [mg/L]	MIC [4] [mg/L]	MIC [6] [mg/L]	MIC [8] [mg/L]	MIC [9] [mg/L]	MIC [10] [mg/L]	MIC [11] [mg/L]	MIC [13] [mg/L]	MIC [15] [mg/L]	MIC [16] [mg/L]	MIC [17] [mg/L]	MIC [18] [mg/L]	MIC [19] [mg/L]	MIC [21] [mg/L]	MIC [22] [mg/L]	MIC [23] [mg/L]	MIC [24] [mg/L]	MIC [25] [mg/L]	MIC [26] [mg/L]	further results
CCCc1cc(Cc2cnc(N)nc2N)cc(CCC)c1O																					Ki [1]: 0.0017 µM
C=CCc1cc(Cc2cnc(N)nc2N)cc(OC)c1OC	50	> 25	0.3 (≈ 0.999 µM)	10 (≈ 33.3 µM)	10 (≈ 33.3 µM)	10 (≈ 33.3 µM)	0.1 (≈ 0.333 µM)	1.6	10 (≈ 33.3 µM)	0.4	> 25	1.6	6 (≈ 20 µM)	3 (≈ 9.99 µM)							MIC [5]: 3 mg/L (≈ 9.99 µM); MIC [7]: 3 mg/L (≈ 9.99 µM); MIC [12]: 10 mg/L (≈ 33.3 µM); half-life [14]: 0.84 h
C=CCc1cc(Cc2cnc(N)nc2N)cc(CC=C)c1OC	18	25	1 (≈ 3.22 µM)	20 (≈ 64.4 µM)	> 10	100 (≈ 322 µM)	5 (≈ 16.1 µM)	0.2	100 (≈ 322 µM)	0.8	> 25	0.2	72 (≈ 232 µM)	100 (≈ 322 µM)							MIC [5]: 10 mg/L (≈ 32.2 µM); Ki [20]: 0.0021 µM; MIC [7]: > 10 mg/L; MIC [12]: 100 mg/L (≈ 322 µM)
CCCc1cc(Cc2cnc(N)nc2N)cc2c1OC(C)(C)C2	9.9														3	100	300	100	300	100	MIC [27]: 3 mg/L; IC50 [28]: 0.28 µM; MIC [29]: 100 mg/L; IC50 [30]: 0.24 µM
CCc1cc(Cc2cnc(N)nc2N)cc2c1OC(C)C2 (centres undefined)	11														1	30	30	30	30	30	MIC [27]: 1 mg/L; IC50 [28]: 0.019 µM; MIC [29]: 30 mg/L; IC50 [30]: 0.1 µM
C=CCc1cc(Cc2cnc(N)nc2N)cc(CCC)c1OC	15	12.5	2 (≈ 6.4 µM)	10 (≈ 32 µM)	100 (≈ 320 µM)	100 (≈ 320 µM)	1 (≈ 3.2 µM)	0.2	> 50	0.8	25	0.1	38 (≈ 122 µM)	100 (≈ 320 µM)							MIC [5]: 0.5 mg/L (≈ 1.6 µM); MIC [7]: > 10 mg/L; MIC [12]: 100 mg/L (≈ 320 µM); Ki [1]: 0.0016 µM
CCCc1cc(Cc2cnc(N)nc2N)cc2c1OC(C)C2 (centres undefined)	6.25														1	30	100	100	30	100	MIC [27]: 1 mg/L; IC50 [28]: 0.021 µM; MIC [29]: 30 mg/L; IC50 [30]: 0.093 µM
CCCc1cc(Cc2cnc(N)nc2N)cc2c1OC(C)C2C (centres undefined)	2.04														1	100	100	100	100	30	MIC [27]: 1 mg/L; IC50 [28]: 0.013 µM; MIC [29]: 30 mg/L; IC50 [30]: 0.012 µM
COc1cc(Cc2cnc(N)nc2N)cc(OC)c1OC [TRIMETHOPRIM]		> 25	1 (≈ 3.44 µM)	1 (≈ 3.44 µM)	1 (≈ 3.44 µM)	1 (≈ 3.44 µM)	1 (≈ 3.44 µM)	6.2	1 (≈ 3.44 µM)	0.8	> 25	12.5	1 (≈ 3.44 µM)	1 (≈ 3.44 µM)							MIC [31]: 1 mg/L; half-life [14]: 3.44 h
